Converted amounts (≈) assume the structure as drawn.

In data set [1] the test system is Cricetinae gen. sp. Briefly: Inhibition of HNE-induced lung hemorrhage in hamsters after oral administration followed by intratracheal instillation of HNE (10 U/lung). The data set is classed as functional. In short, it runs like this:
(§1)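 Hamsters (n = 6-10) were dosed orally 1 h before intratracheal instillation of HNE (10 U/lung). The read-out was inhibition of the HNE-induced lung hemorrhage.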

The test system of data set [2] is Cricetinae gen. sp. Put plainly: (§2) Inhibition of HNE-induced lung hemorrhage in hamsters after oral administration of 30 mg/kg followed by intratracheal instillation of HNE (10 U/lung). The data set is classed as functional. In short, it runs like this:
as §1

In data set [3] the test system is Cricetinae gen. sp. The data set is described as §2. The data set is classed as functional, Cricetulus griseus. In short, it runs like this: as §1
Data set [4] in a line: Solubility was determined at a pH of […] using 1/14 M phosphate buffer. It is filed as physicochemical. Particulars: pH 7.4.
Data set [5] is described as follows: Solubility was determined at a pH of 4.0 using 1/14 M phosphate citrate buffer. Particulars: pH 4. The data set is classed as physicochemical. In short, it runs like this:
(§3)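 Solubility was measured in μg/mL in four vehicles: JP13th first fluid (pH ca. 1.2), 1/14 M phosphate citrate buffer (pH ca. 4.0), physiological saline (pH ca. 5.5) and 1/14 M phosphate buffer (pH ca. 7.4).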

Data set [6] is described as follows: Solubility was determined at a pH of 1.2 using first fluid (JP13th). It is filed as physicochemical. Particulars: pH 1.2. In short, it runs like this: as §3
Data set [7] concerns the target T1, Neutrophil elastase (Homo sapiens, UniProt P08246).
T1 sequence (P08246 whole entry): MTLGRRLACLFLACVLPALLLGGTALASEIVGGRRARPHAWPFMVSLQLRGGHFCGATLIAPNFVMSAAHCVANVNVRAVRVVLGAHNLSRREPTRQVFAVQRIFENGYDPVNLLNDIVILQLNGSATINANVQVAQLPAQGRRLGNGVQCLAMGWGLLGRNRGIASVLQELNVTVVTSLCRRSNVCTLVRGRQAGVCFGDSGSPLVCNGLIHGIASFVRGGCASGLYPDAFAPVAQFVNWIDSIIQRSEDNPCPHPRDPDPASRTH
Put plainly: Binding constant derived from inhibition of elastase catalyzed hydrolysis of synthetic substrate.

For `CC(C)[C@H](NC(=O)Cn1c(-c2ccccc2)nccc1=O)C(=O)c1nnc(C2(C)CC2)o1`, in data set [1], the 50% effect level (ED50) was put at a dose of 6.6 mg/kg.
Consider `CC(C)[C@H](NC(=O)Cn1c(-c2ccc(F)cc2)ncc(N)c1=O)C(=O)c1nnc(C(C)(C)c2ccccc2)o1`, for which the 50% effective dose (ED50) in data set [1] turned out to be 10 mg/kg.
As to `CC(C)[C@H](NC(=O)Cn1c(-c2ccccc2)ncc(N)c1=O)C(=O)c1nnc(C2(C)CC2)o1`, the ED50 in data set [2] was found to be 11 mg/kg.
`CC(C)[C@H](NC(=O)Cn1c(-c2ccc(F)cc2)nccc1=O)C(=O)c1nnc(C(C)(C)c2ccccc2)o1` showed an inhibition in vivo at 30 mg/kg in data set [2] of 61%.
`CC(C)[C@H](NC(=O)Cn1c(-c2ccc(F)cc2)ncc(N)c1=O)C(=O)c1nnc(Cc2ccccc2)o1`: in data set [2], the inhibition in vivo at 30 mg/kg was 53%.
Compound `CC(C)[C@H](NC(=O)Cn1c(-c2ccc(F)cc2)ncc(N)c1=O)C(=O)c1nnc(-c2ccccc2)o1` displayed an inhibition in vivo at 30 mg/kg in data set [3] of 9%.
`CC(C)[C@H](NC(=O)Cn1c(-c2ccccc2)ncc(N)c1=O)C(=O)c1nnc(C(C)(C)c2ccccc2)o1`: the solubility turned out to be 20 µg/mL (≈ 38.9 µM) in data set [4], 26 µg/mL (≈ 50.5 µM) in data set [5] and 499 µg/mL (≈ 970 µM) in data set [6]. Besides, the median effective dose (ED50) in data set [1] came to 25 mg/kg.
`CC(C)[C@H](NC(=O)[C@@H]1CCCN1C(=O)[C@@H](NS(C)(=O)=O)C(C)C)C(=O)c1nnc(C(C)(C)C)o1` registered an inhibition in vivo at 30 mg/kg in data set [2] of 17%.
With `CC(C)[C@H](NC(=O)Cn1c(-c2ccccc2)nccc1=O)C(=O)c1nnc(C(C)(C)C)o1`, the 50% effect level in data set [1] (ED50) was put at a dose of 4 mg/kg.
In data set [2], `COc1ccc(-c2nnc(C(=O)[C@@H](NC(=O)Cn3c(-c4ccc(F)cc4)ncc(N)c3=O)C(C)C)o2)cc1` registered an inhibition in vivo at 30 mg/kg of 13%. The compound further registered a Ki in data set [7] of 21.2 nM.
In data set [1], `Cc1cccc(Cc2nnc(C(=O)[C@@H](NC(=O)Cn3c(-c4ccc(F)cc4)ncc(N)c3=O)C(C)C)o2)c1` came in with an ED50 of 13 mg/kg.
For `CC(C)[C@H](NC(=O)COc1cccc(-c2ccccc2)n1)C(=O)c1nnc(C(C)(C)C)o1`, testing at 30 mg/kg in data set [2] gave an inhibition in vivo of 28%. Further, in data set [7], the affinity, expressed as Ki, was 4280 nM.
`CC(C)C[C@@H]1NC(=O)N(CC(=O)N[C@H](C(=O)c2nnc(C(C)(C)C)o2)C(C)C)C1=O` showed an inhibition in vivo at 30 mg/kg in data set [2] of 0%.
The compound `CC(C)c1nnc(C(=O)[C@@H](NC(=O)Cn2c(-c3ccc(F)cc3)ncc(N)c2=O)C(C)C)o1` returned an inhibition in vivo at 30 mg/kg in data set [3] of 79%.
`CC(C)C(NC(=O)Cn1c(-c2ccc(F)cc2)ncc(N)c1=O)C(=O)C(F)(F)F` (centres undefined) came in with a 50% effective dose (ED50) in data set [1] of 7.5 mg/kg.
`CC(C)[C@H](NC(=O)[C@@H]1Cc2ccccc2N1C(=O)c1c[nH]cn1)C(=O)c1nnc(C(C)(C)C)o1` returned an inhibition in vivo at 30 mg/kg in data set [2] of 81%. The same compound returned an inhibition constant (Ki) in data set [7] of 79.7 nM.
The corresponding values for `CC(C)[C@H](NC(=O)C1Cc2ccccc2CN1C(=O)c1c[nH]cn1)C(=O)c1nnc(C(C)(C)C)o1` (some centres undefined) are 29% and 309 nM.

The ED50 is the dose at which the effect has come halfway, by size or by number of responders. A lower ED50 goes with an effect at a small dose. As usually defined, the inhibition in vivo is the share of the control response that was lost under treatment. Low values mean little suppression, high ones strong suppression. In general, solubility refers to the concentration that dissolves in the medium under given conditions. A higher solubility goes with a readily soluble substance. As usually defined, the Ki is a dissociation constant, usually derived from enzyme kinetics or from competition with a known ligand. A lower Ki goes with higher affinity.

These data come from ChEMBL document CHEMBL1134847, “Development of orally active nonpeptidic inhibitors of human neutrophil elastase” (J Med Chem, 2001).
